Experiments:
Format in all cases: functional
Homo sapiens [1] = species on record: Homo sapiens; test: Selectivity index, ratio of LC50 for growth inhibitor of human BT-549 to LC50 for growth inhibitor of human MDA-MB-231
Summary of the method: (§1)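 Selectivity index is the LC50 of the named TNBC line divided by the LC50 in MDA-MB-231 cells.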

BT-549 = test: Growth inhibition of human BT-549 cells after 48 hrs by SRB assay; settings: for CC50: read-out: LC50 (the source's name)
Homo sapiens [2] = species on record: Homo sapiens; test: Selectivity index, ratio of LC50 for growth inhibitor of human MDA-MB-468 to LC50 for growth inhibitor of human MDA-MB-231; summary of the method: as §1
Homo sapiens [3] = species on record: Homo sapiens; test: Selectivity index, ratio of TGI for growth inhibitor of human BT-549 to TGI for growth inhibitor of human MDA-MB-231
Homo sapiens [4] = species on record: Homo sapiens; test: Selectivity index, ratio of LC50 for growth inhibitor of human […] to LC50 for growth inhibitor of human MDA-MB-231; summary of the method: as §1
MDA-MB-231 = test: Growth inhibition of human MDA-MB-231 cells after 48 hrs by SRB assay; settings: for CC50: read-out: LC50 (the source's name)
Summary of the method: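 Cells were exposed to compound for 48 h, and growth was read by sulforhodamine B staining. TGI (total growth inhibition concentration, μM) was taken from concentration–response curves, n = 3, means ± SEM. MDA-MB-231 cells were grown in IMEM with 10% FBS at 37 °C in 5% CO2.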

MDA-MB-453 = test: Growth inhibition of human MDA-MB-453 cells after 48 hrs by SRB assay; settings: for CC50: read-out: LC50 (the source's name)
Homo sapiens [5] = species on record: Homo sapiens; test: Selectivity index, ratio of LC50 for growth inhibitor of human MDA-MB-453 to LC50 for growth inhibitor of human MDA-MB-231; summary of the method: as §1
Homo sapiens [6] = species on record: Homo sapiens; test: Selectivity index, ratio of LC50 for growth inhibitor of human MDA-MB-157 to LC50 for growth inhibitor of human MDA-MB-231; summary of the method: as §1
MDA-MB-468 = test: Growth inhibition of human MDA-MB-468 cells after 48 hrs by SRB assay; settings: for CC50: read-out: LC50 (the source's name)
HCC1806 = test: Growth inhibition of human HCC1806 cells after 48 hrs by SRB assay; settings: for CC50: read-out: LC50 (the source's name)
MDA-MB-157 = test: Growth inhibition of human MDA-MB-157 cells after 48 hrs by SRB assay; settings: for CC50: read-out: LC50 (the source's name)

C=CCCCCC/C=C\CC#CC#C[C@@H](O)C=C
RatioLC50 (Homo sapiens [1]): 5.3
GI50 (BT-549): 220 nM
TGI (BT-549): 420 nM
CC50 (BT-549): 900 nM
RatioLC50 (Homo sapiens [2]): 26
Selectivity Index (Homo sapiens [3]): 7.3
RatioLC50 (Homo sapiens [4]): 7.1
GI50 (MDA-MB-231): 51 nM
TGI (MDA-MB-231): 89 nM
CC50 (MDA-MB-231): 170 nM
GI50 (MDA-MB-453): 2800 nM
TGI (MDA-MB-453): > 5000 nM
CC50 (MDA-MB-453): > 5000 nM
RatioLC50 (Homo sapiens [5]): > 29
RatioLC50 (Homo sapiens [6]): 1.7
GI50 (MDA-MB-468): 850 nM
TGI (MDA-MB-468): 2000 nM
CC50 (MDA-MB-468): 4400 nM
GI50 (HCC1806): 300 nM
TGI (HCC1806): 540 nM
CC50 (HCC1806): 1200 nM
GI50 (MDA-MB-157): 59 nM
TGI (MDA-MB-157): 130 nM
CC50 (MDA-MB-157): 290 nM

C=CCCCCCC(O)/C=C/C#CC#C[C@@H](O)C=C (single isomer, unassigned) [DENDROARBOREOL B]
TGI (BT-549): 1100 nM
Selectivity Index (Homo sapiens [3]): 6.9
TGI (MDA-MB-231): 160 nM

C=CCCCCC(O)/C=C/C#CC#C[C@@H](O)C=C (mixture of isomers)
TGI (BT-549): 4200 nM
Selectivity Index (Homo sapiens [3]): 12
TGI (MDA-MB-231): 360 nM

C=CCCC/C=C\C(C#CC#C[C@H](O)C=C)OC(C)=O (stereo partly drawn)
TGI (BT-549): 2000 nM
Selectivity Index (Homo sapiens [3]): 0.8
TGI (MDA-MB-231): 2500 nM

C=CCCC/C=C\[C@H](O)C#CC#C[C@H](O)C=C
TGI (BT-549): 29000 nM
Selectivity Index (Homo sapiens [3]): 2.4
TGI (MDA-MB-231): 12000 nM

C=C[C@@H](O)C#CC#CC/C=C\CCCCCCC
TGI (BT-549): 9000 nM
Selectivity Index (Homo sapiens [3]): 1.5
TGI (MDA-MB-231): 6000 nM

C=CCCCC/C=C\CC#CC#C[C@@H](O)C=C
RatioLC50 (Homo sapiens [1]): 9
GI50 (BT-549): 390 nM
TGI (BT-549): 850 nM
CC50 (BT-549): 1900 nM
RatioLC50 (Homo sapiens [2]): 26
Selectivity Index (Homo sapiens [3]): 4.7
RatioLC50 (Homo sapiens [4]): 9
GI50 (MDA-MB-231): 74 nM
TGI (MDA-MB-231): 120 nM
CC50 (MDA-MB-231): 210 nM
GI50 (MDA-MB-453): 1700 nM
TGI (MDA-MB-453): 5100 nM
CC50 (MDA-MB-453): 9800 nM
RatioLC50 (Homo sapiens [5]): 47
RatioLC50 (Homo sapiens [6]): 2.4
GI50 (MDA-MB-468): 1300 nM
TGI (MDA-MB-468): 3100 nM
CC50 (MDA-MB-468): 5400 nM
GI50 (HCC1806): 390 nM
TGI (HCC1806): 880 nM
CC50 (HCC1806): 1900 nM
GI50 (MDA-MB-157): 190 nM
TGI (MDA-MB-157): 300 nM
CC50 (MDA-MB-157): 510 nM

From ChEMBL document CHEMBL4665845, “CRISPR-Cas9 Genome-Wide Knockout Screen Identifies Mechanism of Selective Activity of Dehydrofalcarinol in Mesenchymal Stem-like Triple-Negative Breast Cancer Cells” (2020)
